The values that follow come from ChEMBL document CHEMBL3862028, “Exploring N-Arylsulfonyl-l-proline Scaffold as a Platform for Potent and Selective αvβ1 Integrin Inhibitors” (ACS Med Chem Lett, 2016).

pIC50: −log10 of the molar value. A value given as a limit tells only on which side of the number the result lay.

One experiment concerns the target Integrin alpha-V/beta-1 (Homo sapiens, UniProt P05556+P06756). Briefly: Inhibition of integrin alphaVbeta1 (unknown origin)-mediated CHO cell adhesion to fibronectin preincubated for 15 to 30 mins followed by 60 min incubation for adhesion by crystal violet staining based cell adhesion assay. The note with it: for pIC50: read-out: IC50; for IC50: read-out: pIC50 (converted). In outline: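 α5-deficient CHO cells engineered to express αvβ1 were tested for adhesion to fibronectin (0.3 mg/ml). Values reported as pIC50 (–logIC50, M) with standard deviation, n=3.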

A further experiment addresses Integrin alpha-V/beta-3 (Homo sapiens, UniProt P05106+P06756). Briefly: Inhibition of human integrin alphaVbeta3-mediated human SW480 cell adhesion to fibrinogen preincubated for 15 to 30 mins followed by 60 min incubation for adhesion by crystal violet staining based cell adhesion assay. In outline:
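Adhesion of SW480 cells transfected with human β3 to fibrinogen (1 mg/ml), isolating αvβ3. Values reported as pIC50 (–logIC50, M) with standard deviation, n=3.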

A further experiment concerns the target Integrin alpha-V/beta-5 (Homo sapiens, UniProt P06756+P18084). Briefly: Inhibition of human wild type integrin alphaVbeta5-mediated human SW480 cell adhesion to vitronectin preincubated for 15 to 30 mins followed by 60 min incubation for adhesion by crystal violet staining based cell adhesion assay. The method in brief: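 Wild-type SW480 cells adhering to vitronectin (0.1 mg/ml) served to isolate αvβ5. Values reported as pIC50 (–logIC50, M) with standard deviation, n=3.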

Another experiment addresses Integrin alpha-V/beta-8 (Homo sapiens, UniProt P06756+P26012). Briefly: Inhibition of human integrin alphaVbeta8-mediated human SNB19 cell adhesion to recombinant human TGFbeta1 LAP preincubated for 15 to 30 mins followed by 60 min incubation for adhesion by crystal violet staining based cell adhesion assay. More on the design: species or system SNB-19. In outline: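 The αvβ8-expressing glioma line SNB19 was tested for adhesion to recombinant human TGFβ1 LAP (1 mg/ml). Values reported as pIC50 (–logIC50, M) with standard deviation, n=3.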

The next experiment addresses Integrin alpha-5/beta-1 (Homo sapiens, UniProt P05556+P08648). Briefly: Inhibition of human integrin alpha5beta1-mediated human SW480 cell adhesion to fibronectin preincubated for 15 to 30 mins followed by 60 min incubation for adhesion by crystal violet staining based cell adhesion assay. In outline: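 Colon carcinoma SW480 cells plated on fibronectin (0.3 mg/ml) to isolate α5β1-dependent adhesion. Values reported as pIC50 (–logIC50, M) with standard deviation, n=3.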

Chain of Integrin alpha-5/beta-1 (P05556 21-798 limits assumed): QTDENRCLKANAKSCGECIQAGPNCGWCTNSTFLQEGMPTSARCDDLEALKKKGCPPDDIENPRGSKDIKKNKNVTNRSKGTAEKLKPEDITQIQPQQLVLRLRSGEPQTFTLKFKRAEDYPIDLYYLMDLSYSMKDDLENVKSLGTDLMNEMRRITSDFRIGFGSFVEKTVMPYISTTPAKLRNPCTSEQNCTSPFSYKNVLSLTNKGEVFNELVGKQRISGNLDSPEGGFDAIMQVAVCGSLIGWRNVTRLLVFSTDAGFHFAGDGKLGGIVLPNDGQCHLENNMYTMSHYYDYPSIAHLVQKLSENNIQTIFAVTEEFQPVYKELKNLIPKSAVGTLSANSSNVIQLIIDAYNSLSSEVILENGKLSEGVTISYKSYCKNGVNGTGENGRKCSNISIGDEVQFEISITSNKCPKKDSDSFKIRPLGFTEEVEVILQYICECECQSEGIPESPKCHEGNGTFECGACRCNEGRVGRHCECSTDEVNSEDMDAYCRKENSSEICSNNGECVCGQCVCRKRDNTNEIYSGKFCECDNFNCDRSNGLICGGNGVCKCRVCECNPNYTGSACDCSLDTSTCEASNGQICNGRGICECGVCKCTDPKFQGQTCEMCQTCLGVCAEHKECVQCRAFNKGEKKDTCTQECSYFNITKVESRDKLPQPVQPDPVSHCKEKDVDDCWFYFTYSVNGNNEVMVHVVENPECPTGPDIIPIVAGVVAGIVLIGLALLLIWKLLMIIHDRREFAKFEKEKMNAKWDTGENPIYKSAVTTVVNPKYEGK
Chain of Integrin alpha-5/beta-1 (P08648 42-894 limits assumed): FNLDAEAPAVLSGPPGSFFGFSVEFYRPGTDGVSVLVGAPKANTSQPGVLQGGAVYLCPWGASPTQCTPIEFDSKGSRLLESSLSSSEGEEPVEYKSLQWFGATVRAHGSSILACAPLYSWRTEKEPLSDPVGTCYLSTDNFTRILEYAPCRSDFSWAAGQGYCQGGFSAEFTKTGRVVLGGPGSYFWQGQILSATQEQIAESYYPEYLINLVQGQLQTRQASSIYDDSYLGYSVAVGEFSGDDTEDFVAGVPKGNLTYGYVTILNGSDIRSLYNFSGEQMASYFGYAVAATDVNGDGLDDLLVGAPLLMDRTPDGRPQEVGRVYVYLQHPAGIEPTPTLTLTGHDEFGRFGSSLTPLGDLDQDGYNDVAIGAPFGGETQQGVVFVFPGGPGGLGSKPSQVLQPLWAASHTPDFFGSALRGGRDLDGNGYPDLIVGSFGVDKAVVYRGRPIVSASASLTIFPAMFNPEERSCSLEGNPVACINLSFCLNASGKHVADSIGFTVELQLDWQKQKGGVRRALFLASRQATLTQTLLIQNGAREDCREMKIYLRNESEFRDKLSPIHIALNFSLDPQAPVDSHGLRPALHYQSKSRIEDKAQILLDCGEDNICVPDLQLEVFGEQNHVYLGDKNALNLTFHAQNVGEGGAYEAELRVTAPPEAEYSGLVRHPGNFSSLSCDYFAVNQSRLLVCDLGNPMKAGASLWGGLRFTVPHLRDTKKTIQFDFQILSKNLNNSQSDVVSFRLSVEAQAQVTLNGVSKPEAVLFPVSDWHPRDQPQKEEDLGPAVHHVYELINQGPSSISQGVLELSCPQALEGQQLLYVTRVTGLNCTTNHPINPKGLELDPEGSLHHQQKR
Chain of Integrin alpha-5/beta-1 (P08648 895-1049 limits assumed): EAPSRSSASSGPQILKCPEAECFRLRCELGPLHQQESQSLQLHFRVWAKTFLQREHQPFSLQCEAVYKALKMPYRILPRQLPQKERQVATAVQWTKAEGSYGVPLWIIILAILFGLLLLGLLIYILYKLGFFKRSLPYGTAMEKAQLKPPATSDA
Chain of Integrin alpha-V/beta-1 (P05556 21-798 limits assumed): as the sequence (P05556 21-798 limits assumed) above
Chain of Integrin alpha-V/beta-1 (P06756 31-889 limits assumed): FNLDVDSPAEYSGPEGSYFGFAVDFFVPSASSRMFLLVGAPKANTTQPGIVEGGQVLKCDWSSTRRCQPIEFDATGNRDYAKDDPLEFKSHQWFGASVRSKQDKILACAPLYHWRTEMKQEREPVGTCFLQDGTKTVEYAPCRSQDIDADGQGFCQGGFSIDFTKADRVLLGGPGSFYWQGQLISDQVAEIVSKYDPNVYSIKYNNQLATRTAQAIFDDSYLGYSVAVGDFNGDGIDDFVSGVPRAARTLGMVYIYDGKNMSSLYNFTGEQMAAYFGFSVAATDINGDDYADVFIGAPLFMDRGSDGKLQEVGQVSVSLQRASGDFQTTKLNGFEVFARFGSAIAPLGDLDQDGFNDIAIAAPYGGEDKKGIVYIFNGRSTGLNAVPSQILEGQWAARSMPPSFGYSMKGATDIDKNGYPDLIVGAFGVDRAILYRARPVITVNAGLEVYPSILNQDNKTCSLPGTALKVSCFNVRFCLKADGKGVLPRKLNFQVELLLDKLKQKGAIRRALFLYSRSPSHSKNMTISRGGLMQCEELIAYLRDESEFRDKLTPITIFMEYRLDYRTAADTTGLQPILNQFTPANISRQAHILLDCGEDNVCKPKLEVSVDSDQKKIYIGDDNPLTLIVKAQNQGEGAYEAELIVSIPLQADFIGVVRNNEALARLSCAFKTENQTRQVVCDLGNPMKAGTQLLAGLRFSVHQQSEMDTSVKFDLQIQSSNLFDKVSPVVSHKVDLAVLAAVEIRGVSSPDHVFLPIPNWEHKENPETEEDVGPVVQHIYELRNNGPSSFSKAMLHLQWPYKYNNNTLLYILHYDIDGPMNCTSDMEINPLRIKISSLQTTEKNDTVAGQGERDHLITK
Chain of Integrin alpha-V/beta-1 (P06756 891-1048 limits assumed): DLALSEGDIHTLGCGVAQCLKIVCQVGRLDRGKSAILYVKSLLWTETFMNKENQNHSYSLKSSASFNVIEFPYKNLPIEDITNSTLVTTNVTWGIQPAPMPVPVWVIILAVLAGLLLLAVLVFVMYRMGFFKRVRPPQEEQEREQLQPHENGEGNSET
Chain of Integrin alpha-V/beta-5 (P06756 31-889 limits assumed): as the sequence (P06756 31-889 limits assumed) above
Chain of Integrin alpha-V/beta-5 (P06756 891-1048 limits assumed): as the sequence (P06756 891-1048 limits assumed) above
Chain of Integrin alpha-V/beta-5 (P18084 24-799 limits assumed): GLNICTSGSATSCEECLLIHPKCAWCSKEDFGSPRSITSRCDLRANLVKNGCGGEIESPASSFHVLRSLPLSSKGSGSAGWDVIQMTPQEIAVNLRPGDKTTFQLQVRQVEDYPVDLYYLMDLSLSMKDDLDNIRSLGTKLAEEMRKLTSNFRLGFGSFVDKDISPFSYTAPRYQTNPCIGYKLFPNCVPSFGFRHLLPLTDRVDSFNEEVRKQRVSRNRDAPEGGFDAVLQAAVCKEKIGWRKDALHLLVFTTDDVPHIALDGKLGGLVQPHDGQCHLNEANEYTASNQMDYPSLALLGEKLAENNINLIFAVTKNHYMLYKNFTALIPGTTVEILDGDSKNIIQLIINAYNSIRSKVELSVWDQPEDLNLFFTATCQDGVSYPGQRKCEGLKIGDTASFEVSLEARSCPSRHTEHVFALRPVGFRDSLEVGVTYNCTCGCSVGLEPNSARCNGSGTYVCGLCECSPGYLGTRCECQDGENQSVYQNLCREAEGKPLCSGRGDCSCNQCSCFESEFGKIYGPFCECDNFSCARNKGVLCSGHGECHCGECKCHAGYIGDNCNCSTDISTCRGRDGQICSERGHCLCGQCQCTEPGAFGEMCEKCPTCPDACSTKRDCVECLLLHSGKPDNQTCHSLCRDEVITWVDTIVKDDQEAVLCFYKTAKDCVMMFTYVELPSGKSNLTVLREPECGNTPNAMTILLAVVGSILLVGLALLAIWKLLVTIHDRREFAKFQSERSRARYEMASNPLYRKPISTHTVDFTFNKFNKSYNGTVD
Chain of Integrin alpha-V/beta-8 (P06756 31-889 limits assumed): as the sequence (P06756 31-889 limits assumed) above
Chain of Integrin alpha-V/beta-8 (P06756 891-1048 limits assumed): as the sequence (P06756 891-1048 limits assumed) above
Chain of Integrin alpha-V/beta-8 (P26012 43-769 limits assumed): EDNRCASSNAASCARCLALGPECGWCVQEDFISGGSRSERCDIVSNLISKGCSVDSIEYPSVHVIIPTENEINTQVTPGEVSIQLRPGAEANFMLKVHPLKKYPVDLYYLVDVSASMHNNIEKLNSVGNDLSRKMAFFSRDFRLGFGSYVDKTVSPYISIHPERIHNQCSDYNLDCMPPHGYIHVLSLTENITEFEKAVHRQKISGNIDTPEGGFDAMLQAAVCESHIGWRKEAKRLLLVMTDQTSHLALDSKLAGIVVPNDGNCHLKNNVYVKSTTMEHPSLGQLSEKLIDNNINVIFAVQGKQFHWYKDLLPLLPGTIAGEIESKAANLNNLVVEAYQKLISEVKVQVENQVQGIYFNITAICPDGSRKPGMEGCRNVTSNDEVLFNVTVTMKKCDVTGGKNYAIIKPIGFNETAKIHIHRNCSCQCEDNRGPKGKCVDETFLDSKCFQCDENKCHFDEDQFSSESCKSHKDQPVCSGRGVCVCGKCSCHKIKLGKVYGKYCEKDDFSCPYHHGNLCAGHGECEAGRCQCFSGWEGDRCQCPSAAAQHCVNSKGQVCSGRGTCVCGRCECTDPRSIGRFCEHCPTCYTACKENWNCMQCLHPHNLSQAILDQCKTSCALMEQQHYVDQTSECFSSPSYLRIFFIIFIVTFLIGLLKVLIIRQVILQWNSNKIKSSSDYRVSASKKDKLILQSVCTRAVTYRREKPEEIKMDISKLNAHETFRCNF

By pIC50 is commonly meant the negative decadic logarithm of the IC50, by convention in mol/L. With `N=C(N)NCCCCC(=O)Nc1ccc(C[C@H](NC(=O)[C@@H]2CCN2S(=O)(=O)c2ccccc2)C(=O)O)cc1`, the pIC50 at Integrin alpha-V/beta-1 is 6.80.
Still for that read-out and setting: with `Cc1ccc(NCCCC(=O)Nc2ccc(C[C@H](NC(=O)[C@@H]3CCCN3S(=O)(=O)c3ccccc3)C(=O)O)cc2)nc1` the figure was 6.49.
Still for that read-out and setting: under `Cc1ccc(S(=O)(=O)N2CCC[C@H]2C(=O)N[C@@H](Cc2ccc(NC(=O)CCCCNC(=N)N)cc2)C(=O)O)c2ccccc12` stands 5.20.
`N=C(N)NCCCCC(=O)Nc1ccc(C[C@H](NC(=O)[C@@H]2CCCCN2S(=O)(=O)c2ccccc2)C(=O)O)cc1`: the pIC50 is 9.49 to 9.51 at Integrin alpha-V/beta-1; 5.40 against Integrin alpha-V/beta-3; 6.80 against Integrin alpha-V/beta-5; 5.70 at Integrin alpha-V/beta-8; 5.49 on Integrin alpha-5/beta-1. Besides, the IC50 at Integrin alpha-V/beta-1 was 0.316 nM.
Take `Cc1ccc(S(=O)(=O)N2CCC[C@H]2C(=O)N[C@@H](Cc2ccc(NC(=O)CCCNC(=N)N)cc2)C(=O)O)cc1`: the pIC50 on Integrin alpha-V/beta-1 is 6.20.
In the case of `N=C(N)Nc1cccc(C(=O)Nc2ccc(C[C@H](NC(=O)[C@@H]3CCCN3S(=O)(=O)c3ccccc3)C(=O)O)cc2)c1`, the pIC50 was 10.22 at Integrin alpha-V/beta-1; 6.80 against Integrin alpha-V/beta-3; less than 5.00 against Integrin alpha-V/beta-5; 7.40 at Integrin alpha-V/beta-8; 7.20 at Integrin alpha-5/beta-1.
As for `N=C(N)Nc1ccc(CC(=O)Nc2ccc(C[C@H](NC(=O)[C@@H]3CCCN3S(=O)(=O)c3ccccc3)C(=O)O)cc2)cc1`, at Integrin alpha-V/beta-1, the pIC50 is 7.30.
Regarding `N=C(N)N[C@H]1CC[C@@H](C(=O)Nc2ccc(C[C@H](NC(=O)[C@@H]3CCCN3S(=O)(=O)c3ccccc3)C(=O)O)cc2)CC1`, on Integrin alpha-V/beta-1, the pIC50 was 8.70.
Regarding `CN(C)c1cccc2c(S(=O)(=O)N3CCC[C@H]3C(=O)N[C@@H](Cc3ccc(NC(=O)CCCCNC(=N)N)cc3)C(=O)O)cccc12`, the pIC50 on Integrin alpha-V/beta-1 was 7.10.
Same read-out and setting: with `N=C(N)NCCCCC(=O)Nc1ccc(C[C@H](NC(=O)[C@@H]2C[C@H](F)CN2S(=O)(=O)c2ccccc2)C(=O)O)cc1` the figure was 9.30; with `Cc1cc(F)ccc1S(=O)(=O)N1CCC[C@H]1C(=O)N[C@@H](Cc1ccc(NC(=O)CCCCNC(=N)N)cc1)C(=O)O`, 6.30; with `N=C(N)NC12CC3CC(C1)CC(C(=O)Nc1ccc(C[C@H](NC(=O)[C@@H]4CCCN4S(=O)(=O)c4ccccc4)C(=O)O)cc1)(C3)C2`, 5.60.
For `O=C(CCCNc1ccccn1)Nc1ccc(C[C@H](NC(=O)[C@@H]2CCCN2S(=O)(=O)c2ccccc2)C(=O)O)cc1`, the pIC50 on Integrin alpha-V/beta-1 was 9.70; at Integrin alpha-V/beta-3, less than 5.00; on Integrin alpha-V/beta-5 it was less than 5.00; on Integrin alpha-V/beta-8 it was 6.40; against Integrin alpha-5/beta-1, less than 5.00.
Consider `O=C(CCCCNC1=NCCCN1)Nc1ccc(C[C@H](NC(=O)[C@@H]2CCCN2S(=O)(=O)c2ccccc2)C(=O)O)cc1`, for which, at Integrin alpha-V/beta-1, the negative-log IC50 (pIC50) was 8.70.
The same measure, in the same setting: with `N=C(N)NCCCC(=O)Nc1ccc(C[C@H](NC(=O)[C@@H]2CCCN2S(=O)(=O)c2ccccc2)C(=O)O)cc1` the figure was 10.70; with `CC1(C)SCN(S(=O)(=O)c2ccccc2)[C@@H]1C(=O)N[C@@H](Cc1ccc(NC(=O)CCCCNC(=N)N)cc1)C(=O)O`, 5.70.
The same measure, in the same setting: under `N=C(N)NCCCCC(=O)Nc1ccc(C[C@H](NC(=O)[C@@H]2CCCN2S(=O)(=O)c2cccnc2)C(=O)O)cc1` stands 7.49; under `N=C(N)NCCCCC(=O)Nc1ccc(C[C@H](NC(=O)[C@@H]2CCCN2S(=O)(=O)c2cccs2)C(=O)O)cc1`, 7.30; under `O=C(CCCNC1=NCCN1)Nc1ccc(C[C@H](NC(=O)[C@@H]2CCCN2S(=O)(=O)c2ccccc2)C(=O)O)cc1`, 9.89.
Still for that read-out and setting: with `N=C(N)NCCCCC(=O)Nc1ccc(C[C@H](NC(=O)[C@@H]2CCCN2S(=O)(=O)c2cc(F)cc(F)c2)C(=O)O)cc1` the figure was 7.40.
Take `Cc1cc(C)cc(S(=O)(=O)N2CCC[C@H]2C(=O)N[C@@H](Cc2ccc(NC(=O)CCCNC(=N)N)cc2)C(=O)O)c1`: at Integrin alpha-V/beta-1, the pIC50 is 6.10.
Still for that read-out and setting: with `N=C(N)NCCCCC(=O)Nc1ccc(C[C@H](NC(=O)[C@@H]2CCCN2S(=O)(=O)c2cccc([N+](=O)[O-])c2)C(=O)O)cc1` the figure was 7.89; with `O=C(CCCCNc1ccccn1)Nc1ccc(C[C@H](NC(=O)[C@@H]2CCCN2S(=O)(=O)c2ccccc2)C(=O)O)cc1`, 8.70.
The same measure, in the same setting: under `N=C(N)NCCCCC(=O)Nc1ccc(C[C@H](NC(=O)[C@@H]2CCCN2S(=O)(=O)c2ccc3ccccc3c2)C(=O)O)cc1` stands 5.60; under `N=C(N)NCCCCC(=O)Nc1ccc(C[C@H](NC(=O)[C@@H]2C[C@@H](F)CN2S(=O)(=O)c2ccccc2)C(=O)O)cc1`, 9.30; under `N=C(N)Nc1ccc(C(=O)Nc2ccc(C[C@H](NC(=O)[C@@H]3CCCN3S(=O)(=O)c3ccccc3)C(=O)O)cc2)cc1`, 6.10.
`N=C(N)NCCCCC(=O)Nc1ccc(C[C@H](NC(=O)[C@@H]2CCCN2S(=O)(=O)c2ccccc2)C(=O)O)cc1`: the pIC50 was 9.20 on Integrin alpha-V/beta-1; less than 5.00 at Integrin alpha-V/beta-3; less than 5.00 against Integrin alpha-V/beta-5; less than 5.00 on Integrin alpha-V/beta-8; less than 5.00 at Integrin alpha-5/beta-1.
Take `C[C@@]1(C(=O)N[C@@H](Cc2ccc(NC(=O)CCCCNC(=N)N)cc2)C(=O)O)CCCN1S(=O)(=O)c1ccccc1`: on Integrin alpha-V/beta-1 (cho), the pIC50 is less than 5.00. At Integrin alpha-V/beta-1, the IC50 was more than 10000 nM.
As for `O=C(CCCCNC1=NCCN1)Nc1ccc(C[C@H](NC(=O)[C@@H]2CCCN2S(=O)(=O)c2ccccc2)C(=O)O)cc1`, the pIC50 was 9.49 to 9.51 at Integrin alpha-V/beta-1; less than 5.00 on Integrin alpha-V/beta-3; 6.70 against Integrin alpha-V/beta-5; less than 5.00 at Integrin alpha-V/beta-8; less than 5.00 against Integrin alpha-5/beta-1. The IC50 on Integrin alpha-V/beta-1 was 0.316 nM.
Turning to `N=C(N)NCCCCC(=O)Nc1ccc(C[C@H](NC(=O)[C@@H]2CCCN2S(=O)(=O)c2ccccc2[N+](=O)[O-])C(=O)O)cc1`, the pIC50 at Integrin alpha-V/beta-1 was 6.20.
As to `N=C(N)NCCCC(=O)Nc1ccc(C[C@H](NC(=O)[C@@H]2CCCCN2S(=O)(=O)c2ccccc2)C(=O)O)cc1`, the pIC50 on Integrin alpha-V/beta-1 is 9.60; against Integrin alpha-V/beta-3, 5.70; against Integrin alpha-V/beta-5 it was 5.80; on Integrin alpha-V/beta-8, 5.60; against Integrin alpha-5/beta-1, 5.49.
With `Cc1cc(C)c(S(=O)(=O)N2CCC[C@H]2C(=O)N[C@@H](Cc2ccc(NC(=O)CCCCNC(=N)N)cc2)C(=O)O)c(C)c1`, the pIC50 on Integrin alpha-V/beta-1 (cho) was less than 5.00. Also, the IC50 on Integrin alpha-V/beta-1 is more than 10000 nM.
On to `Cc1cccc(NCCCC(=O)Nc2ccc(C[C@H](NC(=O)[C@@H]3CCCN3S(=O)(=O)c3ccccc3)C(=O)O)cc2)n1`, for which the pIC50 on Integrin alpha-V/beta-1 was 6.70.
On the same count and under the same terms, with `N=C(N)NCCCCC(=O)Nc1ccc(C[C@H](NC(=O)[C@@H]2CSCN2S(=O)(=O)c2ccccc2)C(=O)O)cc1` the figure was 7.80; with `N=C(N)NCCCCC(=O)Nc1ccc(C[C@H](NC(=O)[C@@H]2C=CCN2S(=O)(=O)c2ccccc2)C(=O)O)cc1`, 6.10.
